From ChEMBL document CHEMBL1154474, “Pharmacophore based discovery of potential antimalarial agent targeting haem detoxification pathway” (Eur J Med Chem, 2008)
“And” between values parts separate entries of the source, which are not always exact repeats. Equal values may be shown once. Where a name gives a salt, the structure may show the parent alone.

Test system: Plasmodium falciparum
Assay: Antimalarial activity against chloroquine-resistant Plasmodium falciparum K1 after 48 hrs by [G-3H]hypoxanthine uptake
Format: functional, organism-based
Conditions: K1, 48 h

Compound	IC50 [nM]
CC(C)(C)NCc1cc(Cc2ccnc3cc(Cl)ccc23)ccc1O	9.1
C=C[C@@H]1CN2CC[C@@H]1C[C@H]2[C@H](O)c1ccnc2ccccc12	56.2
Oc1c(CN2CCCC2)cc(Nc2c3ccccc3nc3cc(Cl)ccc23)cc1CN1CCCC1	9.1
CC(CCCN1CCCC1)Nc1ccnc2cc(Cl)ccc12 (centres undefined) [Chloroquine-pyrolidinyl]	89.6
CCN(CC)Cc1cc(Nc2ccncc2)ccc1O	1300
CC(C)(C)NCc1cc(Nc2ccnc3cc(Cl)ccc23)cc(-c2ccc(Cl)cc2)c1O [TEBUQUINE]	13
CCNCc1cc(Cc2ccnc3cc(Cl)ccc23)ccc1O	38.8
C=CC1CN2CCC1C[C@H]2[C@H](O)c1ccnc2ccc(OC)cc12 (single isomer, unassigned) [QUININE]	81
CCN(CC)Cc1cc(Cc2ccnc3cc(Cl)ccc23)ccc1O	18
NCc1cc(Cc2ccnc3cc(Cl)ccc23)ccc1O	166
C=CC1CN2CCC1C[C@@H]2[C@@H](O)c1ccnc2ccc(OC)cc12 (single isomer, unassigned) [QUINIDINE]	51
Oc1ccc(Cc2ccnc3cc(Cl)ccc23)cc1CN1CCCC1	11.5
CCCCN(CCCC)CCC(C)c1cc2c(Cl)cc(Cl)cc2c2cc(C(F)(F)F)ccc12 (centres undefined)	2.8
CC(c1cc(C(F)(F)F)nc2c(C(F)(F)F)cccc12)C1CCCCN1 (centres undefined)	9.4
Oc1ccc(Nc2ccnc3cc(Cl)ccc23)cc1	2300
CCN(CC)CCCC(C)Nc1c2ccc(Cl)cc2nc2ccc(OC)cc12 (centres undefined) [QUINACRINE]	43
CCN(CC)CCCC(C)NC1=CC=NCC1 (centres undefined)	15100
CCN(CC)Cc1cc(Nc2ccnc3cc(Cl)ccc23)cc(-c2ccc(Cl)cc2)c1F	69
CCN(CC)Cc1cc(Nc2ccnc3cc(Cl)ccc23)cc(-c2ccc(Cl)cc2)c1 [DEHYDROXY TEBAQUINE]	69.3
C=C[C@@H]1CN2CC[C@@H]1C[C@@H]2[C@@H](O)c1ccnc2ccccc12	90.6
CC(CCCN)Nc1ccnc2cc(Cl)ccc12 (centres undefined) [BIDESETHYL CHLOROQUINE]	1340

Test system: not listed separately
Assay: Ionisation constant for the compound
Format: physicochemical
Conditions: not given
Summary of the method: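 Spectrophotometric pKa determination on a UV spectrometer, with measurements in buffers from pH 5.8 to 11.2 and in 0.1 M NaOH and 0.1 M HCl. The pH 5.8–8.0 buffers were made from 0.1 M KH2PO4/K2HPO4, and the pH 8.4–11.2 buffers from 0.1 M glycine with 0.1 M NaOH. Two constants (pKa1, pKa2) were reported.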

Compound	pKa
CCOc1ccc(/C=C/C(=N\NC(=O)c2cccnc2)c2ccc(O)cc2)cc1OC	6.87

Test system: Plasmodium falciparum
Assay: Antimalarial activity against chloroquine-resistant Plasmodium falciparum K1 after 72 hrs
Format: functional, organism-based
Conditions: K1, 72 h

Compound	IC50 [nM]
O=C1CC(c2ccc(C(F)(F)F)cc2)CC2C1C(=O)c1cc(Cl)ccc1N2O (centres undefined)	400
O=C1CC(c2ccc(Cl)cc2Cl)CC2Sc3ccc(Cl)cc3C(=O)C12 (centres undefined)	16
CN(C)CCC/N=C1\CC(c2ccc(Cl)cc2Cl)CC2Nc3ccc(Cl)cc3C(=O)C12 (centres undefined)	9.5

Test system: Plasmodium falciparum
Assay: Antimalarial activity against chloroquine and pyrimethamine-resistant Plasmodium falciparum K1 after 24 hrs by [3H]hypoxanthine uptake
Format: functional, organism-based
Conditions: not given

Compound	IC50
CN(C)c1ccc(Nc2c3ccccc3nc3cc(N)ccc23)cc1	800 nM and 350 nM

Same assay, conditions: Plasmodium falciparum, K1

Compound	IC50 [nM]
CS(=O)(=O)Nc1ccc(Nc2c3ccc(Cl)cc3nc3cc(Cl)ccc23)cc1	350
NS(=O)(=O)c1ccc(Nc2c3ccc(Cl)cc3nc3cc(Cl)ccc23)cc1	620
CN(C)c1ccc(Nc2c3ccccc3nc3cc(Cl)ccc23)cc1	1100
CS(=O)(=O)Nc1ccc(Nc2c3ccccc3nc3cc(Cl)ccc23)cc1	1000
CNc1ccc(Nc2c3ccccc3nc3cc(Cl)ccc23)cc1	1200

Test system: Plasmodium falciparum
Assay: Antimalarial activity against chloroquine-resistant Plasmodium falciparum K1 by [3H]hypoxanthine uptake
Format: functional, organism-based
Conditions: not given

Compound	IC50 [nM]
N=C(N)c1ccc(OCCCOc2ccc(C(=N)N)cc2)cc1 [PROPAMIDINE]	5.6
N=C(N)c1ccc(/N=N/Nc2ccc(C(=N)N)cc2)cc1 [DIMINAZENE]	190
N=C(N)c1ccc(/C=C/c2ccc(C(=N)N)cc2)cc1 [STILBAMIDINE]	27

Test system: Plasmodium falciparum
Assay: Antimalarial activity against chloroquine-resistant Plasmodium falciparum K1
Format: functional, organism-based
Conditions: not given

Compound	IC50 [nM]
C[n+]1c2ccccc2cc2[n-]c3ccccc3c21 [CRYPTOLEPINE HYDROCHLORIDE]	100000
CN(C)CCCN1c2ccc(NCc3cnc[nH]3)cc2Sc2ccc(Cl)cc21	1800
CCN(CC)CCCC(C)Nc1cc(CCCCCCCCCCCCc2cc(NC(C)CCCN(CC)CC)c3ccccc3n2)nc2ccccc12 (centres undefined)	16
CN(C)CCCC(=O)Nc1ccc2c(c1)Sc1ccc(Cl)cc1N2C	7000
C[n+]1c2ccc(Cl)cc2cc2[nH]c3cc(Cl)ccc3c21	45
CN(CCCNc1nc2ccc(Cl)cc2n2cccc12)CCCNc1nc2ccc(Cl)cc2n2cccc12	280
C[n+]1c2ccccc2cc2[nH]c3cc([N+](=O)[O-])cc([N+](=O)[O-])c3c21	650
CN(C)CCCC(=O)Nc1ccc2c(c1)Sc1ccc(Cl)cc1N2CCCN(C)C	2000
CN(C)CCCN(C)CCCN1c2ccccc2Sc2ccccc21	1000
C[n+]1c2ccc(Br)cc2cc2[nH]c3ccc([N+](=O)[O-])cc3c21	100000
C[n+]1c2ccccc2c(C(=O)O)c2[nH]c3ccc(Br)cc3c21	260
C[n+]1c2ccccc2cc2[nH]c3c([N+](=O)[O-])cccc3c21	6300
CCN(CC)CCCC(C)Nc1cc(CCCCCCCCCCc2cc(NC(C)CCCN(CC)CC)c3ccccc3n2)nc2ccccc12 (centres undefined)	17
CN(C)CCCN(CCCN(C)C)CCCN1c2ccccc2Sc2ccc(Cl)cc21	420
C[n+]1c2ccc(Cl)c(Cl)c2cc2[nH]c3ccccc3c21	440
